Measured values from ChEMBL document CHEMBL1137912, “Novel isoxazole carboxamides as growth hormone secretagogue receptor (GHS-R) antagonists” (Bioorg Med Chem Lett, 2004).

How the values were obtained:
[1] = target: T1, Growth hormone secretagogue receptor type 1 (Homo sapiens, UniProt Q92847); experiment: Ability to displace [125I]ghrelin from cloned human GHS-R expressed in CHO-K cells was determined (Kd of ghrelin is 0.4 nM); assay type: cell-based
[2] = target: T1, Growth hormone secretagogue receptor type 1; experiment: Ability to inhibit ghrelin induced increase in intracellular [Ca2+] in CHO-K cells was determined by FLIPR assay; assay type: functional, cell-based
Summary of the method: (§1)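 Antagonist mode in CHO-K cells stably expressing human GHS-R, grown to confluency overnight. Cells were loaded with Fluo-4 AM plus probenecid in DPBS for 1–3h in the dark at room temperature, then washed. Compound was added in 0.1% BSA/4% DMSO DPBS and read for 3min. Ghrelin was then added and read a further 3min at ex 488/em 520nm. IC50 from sigmoidal fit.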

[3] = target: T1, Growth hormone secretagogue receptor type 1; experiment: Binding affinity to displace [125I]ghrelin from cloned human GHS-R expressed in CHO-K cells was determined (Kd of ghrelin is 0.4 nM); assay type: cell-based
[4] = target: T1, Growth hormone secretagogue receptor type 1; experiment: Ability to inhibit ghrelin induced increase in intracellular [Ca2+] in CHO-K cells; assay type: functional, cell-based; summary of the method: as §1
[5] = target: Growth hormone secretagogue receptor type 1 (Rattus norvegicus, UniProt O08725); experiment: Inhibitory concentration against rat Growth hormone secretagogue receptor
Sequence of Growth hormone secretagogue receptor type 1 (Rattus norvegicus, UniProt O08725) (O08725 whole entry): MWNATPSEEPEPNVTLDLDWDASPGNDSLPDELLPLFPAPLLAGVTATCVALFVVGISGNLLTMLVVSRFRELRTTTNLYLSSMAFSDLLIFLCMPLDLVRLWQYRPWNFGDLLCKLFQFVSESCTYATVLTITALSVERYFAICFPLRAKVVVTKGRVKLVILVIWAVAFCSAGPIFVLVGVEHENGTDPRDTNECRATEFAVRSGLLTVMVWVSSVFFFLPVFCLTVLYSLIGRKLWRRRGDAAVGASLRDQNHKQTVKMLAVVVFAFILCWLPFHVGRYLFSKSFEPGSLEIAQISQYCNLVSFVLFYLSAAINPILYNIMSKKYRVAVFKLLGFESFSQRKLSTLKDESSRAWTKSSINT

[6] = target: Growth hormone secretagogue receptor type 1 (Mus musculus, UniProt Q99P50); experiment: Inhibitory concentration against mouse Growth hormone secretagogue receptor
Sequence of Growth hormone secretagogue receptor type 1 (Mus musculus, UniProt Q99P50) (Q99P50 whole entry): as the sequence (O08725 whole entry) above, with P30S, A249S counted along it

T1 sequence (Q92847 whole entry): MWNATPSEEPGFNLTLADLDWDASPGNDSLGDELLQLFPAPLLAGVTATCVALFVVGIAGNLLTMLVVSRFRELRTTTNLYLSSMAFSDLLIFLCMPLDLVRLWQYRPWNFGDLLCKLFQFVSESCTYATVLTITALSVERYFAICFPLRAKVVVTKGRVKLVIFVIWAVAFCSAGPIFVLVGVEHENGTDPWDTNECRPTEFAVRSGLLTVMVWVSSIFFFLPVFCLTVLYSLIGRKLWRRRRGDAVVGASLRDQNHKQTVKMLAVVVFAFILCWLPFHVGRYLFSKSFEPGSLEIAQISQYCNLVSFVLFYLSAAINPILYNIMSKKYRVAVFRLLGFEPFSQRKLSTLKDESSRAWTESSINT

SMILES | IC50 [1] [nM] | IC50 [2] [nM] | further results
CCN(CC)c1ccc(NC(=O)c2c(-c3c(Cl)cccc3Cl)noc2CCC2OCCCO2)cc1 | 6 | 19 | –
CCN(CC)c1ccc(NC(=O)c2c(-c3c(Cl)cccc3Cl)noc2C)cc1 | – | 180 | IC50 [3]: 130 nM
CCN(CC)c1ccc(NC(=O)c2c(-c3c(Cl)cccc3Cl)noc2CCCO)cc1 | 132 | 308 | –
CCN(CC)c1ccc(NC(=O)c2c(-c3c(Cl)cccc3Cl)noc2CCN2CCN(C)C2=O)cc1 | 21 | 10 | –
CCN(CC)[C@H]1CC[C@H](NC(=O)c2c(-c3c(Cl)cccc3Cl)noc2CCC2OCCCO2)CC1 | 87 | – | IC50 [4]: 3 nM
CCN(CC)c1ccc(NC(=O)c2c(-c3c(Cl)cccc3Cl)noc2CCOC)cc1 | 110 | 115 | –
CCN(CC)[C@H]1CC[C@H](NC(=O)c2c(-c3c(Cl)cccc3Cl)noc2CCN2CCCCC2=O)CC1 | 139 | 190 | –
CCN(CC)c1ccc(NC(=O)c2c(-c3c(Cl)cccc3Cl)noc2CCC2CCCO2)cc1 (configuration not stated) | 57 | 57 | –
CCN(CC)c1ccc(NC(=O)c2c(-c3c(Cl)cccc3Cl)noc2CCc2cccc3c2OCO3)cc1 | 162 | 564 | –
CCN(CC)c1ccc(NC(=O)c2c(-c3c(Cl)cccc3Cl)noc2CCN2CCCC2=O)cc1 | 18 | 18 | –
CCN(CC)c1ccc(NC(=O)c2c(-c3c(Cl)cccc3Cl)noc2CCC2CCCCO2)cc1 (configuration not stated) | 39 | 102 | –
CCN(CC)c1ccc(NC(=O)c2c(-c3c(Cl)cccc3Cl)noc2C(C)C)cc1 | 150 | 861 | –
CCN(CC)c1ccc(NC(=O)c2c(-c3c(Cl)cccc3Cl)noc2CCC2CCOCC2)cc1 | 29 | 146 | –
CCCc1onc(-c2c(Cl)cccc2Cl)c1C(=O)Nc1ccc(N(CC)CC)cc1 | 131 | 492 | –
CCN(CC)c1ccc(NC(=O)c2c(-c3c(Cl)cccc3Cl)noc2CN2CCCC2=O)cc1 | 122 | 98 | –
CCN(CC)[C@H]1CC[C@H](NC(=O)c2c(-c3c(Cl)cccc3Cl)noc2CCC2CCCO2)CC1 (some centres not stated) | 194 | 103 | –
CCc1onc(-c2c(Cl)cccc2Cl)c1C(=O)Nc1ccc(N(CC)CC)cc1 | 147 | 319 | –
CCN(CC)c1ccc(NC(=O)c2c(-c3c(Cl)cccc3Cl)noc2CCC2OCCO2)cc1 | 25 | 56 | –
CCN(CC)c1ccc(NC(=O)c2c(-c3c(Cl)cccc3Cl)noc2CCN2CCCCC2=O)cc1 | 9 | 8 | –
CCN(CC)c1ccc(NC(=O)c2c(-c3c(Cl)cccc3Cl)noc2CCN(C)C(C)=O)cc1 | 34 | 19 | –
CCN(CC)[C@H]1CC[C@H](NC(=O)c2c(-c3c(Cl)cccc3Cl)noc2CCc2ccc3c(c2)OCO3)CC1 | 32 | 54 | IC50 [5]: 12 nM; IC50 [6]: 7 nM
CCN(CC)c1ccc(NC(=O)c2c(-c3c(Cl)cccc3Cl)noc2CCN2C(=O)CCC2(C)C)cc1 | 39 | 15 | –
CCN(CC)c1ccc(NC(=O)c2c(-c3c(Cl)cccc3Cl)noc2CCc2ccccc2OC)cc1 | 389 | 714 | –
CCN(CC)[C@H]1CC[C@H](NC(=O)c2c(-c3c(Cl)cccc3Cl)noc2C)CC1 | 53 | 57 | –
CCN(CC)c1ccc(NC(=O)c2c(-c3c(Cl)cccc3Cl)noc2CCc2ccc3c(c2)OCO3)cc1 | 47 | 93 | –
